According to ChEMBL document CHEMBL4265959, “Targeting heme Oxygenase-1 with hybrid compounds to overcome Imatinib resistance in chronic myeloid leukemia cell lines” (Eur J Med Chem, 2018):
pIC50: −log10 of the molar value. Calls of active or inactive are those of the source. The calls are words filed in the database; no cut-off is given here.

Experiments:
K562 = assay: Cytotoxicity against imatinib-sensitive human K562 cells assessed as decrease in cell viability after 24 hrs by XTT assay; type: functional, cell-based; settings: K562, 24 h
Method in brief: (§1)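 K562R (imatinib-resistant) or K562S cells seeded at 1×10^4/well in phenol red-free RPMI, left 24 h, then exposed 24 h to various concentrations. XTT reagent added, 2 h incubation, absorbance at 450 nm; IC50 reported. Mean ± SD, four experiments in triplicate.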

[1] = biological target: T1, Heme oxygenase 1 (Homo sapiens) (UniProt P09601); assay: Inhibition of heme oxygenase 1 in human K562R cell lysates assessed as decrease in bilirubin formation at 10 uM after 60 mins by spectrophotometric method
T1 sequence (whole entry): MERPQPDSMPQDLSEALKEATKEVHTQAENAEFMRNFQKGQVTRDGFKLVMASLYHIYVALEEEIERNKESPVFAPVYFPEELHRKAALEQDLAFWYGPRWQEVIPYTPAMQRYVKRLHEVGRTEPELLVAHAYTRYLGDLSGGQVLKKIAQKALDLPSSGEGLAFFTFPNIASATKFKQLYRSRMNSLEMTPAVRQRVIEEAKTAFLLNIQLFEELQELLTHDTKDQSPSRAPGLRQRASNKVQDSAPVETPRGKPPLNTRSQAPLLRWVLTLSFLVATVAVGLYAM
Method in brief: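 Intact K562R cells treated 24 h at 10 μM, then lysate (1 mg/mL) assayed. Mix: 20 mM Tris-HCl pH 7.4, liver biliverdin reductase 0.5–2 mg/mL, 1 mM NADPH, G6P/G6PDH, 25 μM hemin. 60 min at 37 °C in the dark, chloroform extraction, bilirubin by OD 464–530 nm. Mean ± SD, four experiments in triplicate.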

K-562R [2] = assay: Cytotoxicity against human K562R cells assessed as decrease in cell viability after 24 hrs by XTT assay; type: functional, cell-based; method in brief: as §1
K-562R [3] = assay: Induction of ROS production in human K562R cells at 10 uM by DCFH-DA dye based spectrofluorometric method; type: functional, cell-based
Method in brief: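 K562R cells (RPMI-1640, 10% FBS, 37 °C, 5% CO2) treated 24 h at 10 μM, then probed with DCFH-DA. DCF fluorescence read at excitation 488 nm, emission 525 nm, normalized to total protein (F.I./mg protein). Mean ± SD, four experiments in triplicate.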

Heme oxygenase 1 = biological target: T2, Heme oxygenase 1 (Rattus norvegicus, UniProt P06762); assay: Inhibition of heme oxygenase 1 in Sprague-Dawley rat spleen microsomal fraction assessed as decrease in bilirubin formation using hemin as substrate after 60 mins by spectrophotometric method
T2 sequence (P06762 whole entry): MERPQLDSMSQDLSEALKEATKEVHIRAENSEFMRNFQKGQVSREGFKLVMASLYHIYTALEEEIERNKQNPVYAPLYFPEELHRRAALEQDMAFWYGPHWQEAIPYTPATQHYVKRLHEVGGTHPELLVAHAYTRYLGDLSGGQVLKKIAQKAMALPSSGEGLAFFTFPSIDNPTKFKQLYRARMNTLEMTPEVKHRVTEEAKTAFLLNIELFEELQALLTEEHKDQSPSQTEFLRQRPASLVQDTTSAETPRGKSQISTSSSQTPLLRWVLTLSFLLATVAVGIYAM

K-562R [4] = assay: Induction of apoptosis in human K562R cells assessed as late apoptotic cells at 10 uM by Annexin V staining-based flow cytometry (reference value: 9.49%); type: functional
[5] = biological target: T1, Heme oxygenase 1 (Homo sapiens); assay: Inhibition of heme oxygenase 1 in human K562R cells assessed as decrease in HO-1 mRNA levels at 10 uM by qRT-PCR method; type: cell-based
Method in brief: (§2)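 K562R cells treated 24 h at 10 μM, rinsed in cold PBS and lysed in Trizol. HO-1 and HO-2 mRNA measured by real-time PCR alongside GAPDH. Mean ± SD, four experiments in triplicate.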

K-562R [6] = assay: Induction of apoptosis in human K562R cells assessed as early apoptotic cells at 10 uM by Annexin V staining-based flow cytometry (reference value: 8.51%); type: functional
K-562R [7] = assay: Induction of apoptosis in human K562R cells assessed as necrotic cells at 10 uM by Annexin V staining-based flow cytometry (reference value: 0.87%); type: functional
K-562R [8] = assay: Induction of apoptosis in human K562R cells assessed as viable cells at 10 uM by Annexin V staining-based flow cytometry (reference value: 81.13%); type: functional; settings: read-out: Activity
K-562R [9] = assay: Effect on heme oxygenase 2 mRNA levels in human K562R cells at 10 uM by qRT-PCR method; type: functional, cell-based; method in brief: as §2
Lymphocyte = assay: Cytotoxicity against human lymphocytes assessed as decrease in cell viability at 10 uM after 24 hrs by XTT assay; type: cell-based
Method in brief: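 Lymphocytes from healthy volunteers isolated on Ficoll–Paque, grown in RPMI-1640 with 10% FBS and 1% penicillin/streptomycin at 37 °C, 5% CO2, and treated 24 h at 10 μM.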

[10] = biological target: Bcr/Abl fusion protein (Homo sapiens) (UniProt P00519+P11274); assay: Inhibition of BCR-ABL in human K562R cells assessed as decrease in CrKL phosphorylation at 10 uM by immuno blot analysis; type: cell-based
Chain of Bcr/Abl fusion protein (Homo sapiens) (P00519 whole entry, looked up, the tested form may be a part): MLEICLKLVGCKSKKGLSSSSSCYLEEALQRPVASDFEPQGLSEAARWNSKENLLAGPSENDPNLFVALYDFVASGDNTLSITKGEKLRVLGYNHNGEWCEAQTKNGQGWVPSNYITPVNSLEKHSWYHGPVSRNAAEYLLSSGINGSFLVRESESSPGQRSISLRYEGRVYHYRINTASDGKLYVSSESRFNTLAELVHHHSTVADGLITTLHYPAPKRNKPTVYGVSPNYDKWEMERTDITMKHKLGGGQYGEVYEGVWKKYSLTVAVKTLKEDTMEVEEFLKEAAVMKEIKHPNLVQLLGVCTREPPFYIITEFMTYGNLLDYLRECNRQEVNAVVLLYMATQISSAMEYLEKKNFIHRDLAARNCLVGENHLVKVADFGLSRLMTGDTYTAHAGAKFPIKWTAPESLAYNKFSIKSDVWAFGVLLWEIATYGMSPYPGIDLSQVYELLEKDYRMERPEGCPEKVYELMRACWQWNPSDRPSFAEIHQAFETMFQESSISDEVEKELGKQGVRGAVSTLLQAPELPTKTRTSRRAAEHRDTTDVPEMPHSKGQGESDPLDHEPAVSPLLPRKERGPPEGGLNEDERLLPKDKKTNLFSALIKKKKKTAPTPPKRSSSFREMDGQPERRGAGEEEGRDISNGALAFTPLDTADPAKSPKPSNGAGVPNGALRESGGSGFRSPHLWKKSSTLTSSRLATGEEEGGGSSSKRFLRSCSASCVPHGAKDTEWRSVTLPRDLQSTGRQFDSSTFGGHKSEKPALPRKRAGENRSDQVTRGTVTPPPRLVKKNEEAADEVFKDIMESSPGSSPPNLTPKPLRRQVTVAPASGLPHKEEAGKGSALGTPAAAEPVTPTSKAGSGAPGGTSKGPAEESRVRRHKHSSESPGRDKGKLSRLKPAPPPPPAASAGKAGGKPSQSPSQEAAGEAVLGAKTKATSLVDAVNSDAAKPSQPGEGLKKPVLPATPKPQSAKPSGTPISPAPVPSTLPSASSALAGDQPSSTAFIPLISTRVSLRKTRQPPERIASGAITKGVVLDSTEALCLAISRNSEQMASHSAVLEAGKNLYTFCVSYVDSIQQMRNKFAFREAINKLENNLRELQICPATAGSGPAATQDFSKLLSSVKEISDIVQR
Chain of Bcr/Abl fusion protein (Homo sapiens) (P11274 whole entry, looked up, the tested form may be a part): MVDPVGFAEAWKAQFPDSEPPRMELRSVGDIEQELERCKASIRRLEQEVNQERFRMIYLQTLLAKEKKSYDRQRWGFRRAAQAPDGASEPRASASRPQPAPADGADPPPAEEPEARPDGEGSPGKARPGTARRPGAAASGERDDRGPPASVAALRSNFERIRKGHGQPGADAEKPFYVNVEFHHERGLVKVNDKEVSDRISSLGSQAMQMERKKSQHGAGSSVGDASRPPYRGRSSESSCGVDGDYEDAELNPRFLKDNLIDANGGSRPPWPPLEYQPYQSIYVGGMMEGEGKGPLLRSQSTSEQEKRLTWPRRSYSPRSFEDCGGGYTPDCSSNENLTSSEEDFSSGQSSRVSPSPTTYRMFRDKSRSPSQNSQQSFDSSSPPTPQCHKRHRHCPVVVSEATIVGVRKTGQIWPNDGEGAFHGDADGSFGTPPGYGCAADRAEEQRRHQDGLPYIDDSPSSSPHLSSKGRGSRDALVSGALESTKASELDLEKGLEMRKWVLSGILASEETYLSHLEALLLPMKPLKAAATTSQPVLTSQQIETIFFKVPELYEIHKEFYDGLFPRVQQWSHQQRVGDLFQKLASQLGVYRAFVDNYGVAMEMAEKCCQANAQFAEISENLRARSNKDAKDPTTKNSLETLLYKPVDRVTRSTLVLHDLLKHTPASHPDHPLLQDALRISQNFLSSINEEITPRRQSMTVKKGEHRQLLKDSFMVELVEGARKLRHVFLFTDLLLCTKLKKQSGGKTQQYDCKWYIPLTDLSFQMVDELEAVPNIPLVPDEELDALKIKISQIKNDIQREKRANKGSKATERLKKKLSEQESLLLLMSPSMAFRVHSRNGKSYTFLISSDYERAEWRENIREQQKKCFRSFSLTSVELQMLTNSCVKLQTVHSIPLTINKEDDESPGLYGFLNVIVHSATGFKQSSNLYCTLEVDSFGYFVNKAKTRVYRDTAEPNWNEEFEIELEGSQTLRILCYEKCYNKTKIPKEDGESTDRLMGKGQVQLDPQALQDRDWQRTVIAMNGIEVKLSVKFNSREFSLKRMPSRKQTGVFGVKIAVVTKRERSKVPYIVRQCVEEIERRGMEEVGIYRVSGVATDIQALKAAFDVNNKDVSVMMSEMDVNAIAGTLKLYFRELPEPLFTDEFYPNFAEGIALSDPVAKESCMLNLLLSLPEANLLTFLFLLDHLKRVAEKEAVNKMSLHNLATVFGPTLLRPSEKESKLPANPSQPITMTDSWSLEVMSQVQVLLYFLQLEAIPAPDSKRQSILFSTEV
Method in brief: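 K562R cells treated 24 h at 10 μM and lysed. 20 μg protein separated on SDS-PAGE, transferred to nitrocellulose and probed with anti-CrkL and anti-pCrkL (1:1,000), then infrared-dye secondary antibody. Densitometry gives pCrkL/CrkL ratio as fold of untreated control. Four experiments in triplicate.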

SMILES | inhibition [1] | pIC50 (Heme oxygenase 1) | inhibition [10] | pIC50 (K562) | pIC50 (K-562R [2]) | Activity (K-562R [3]) | Activity (K-562R [4]) [%] | inhibition [5] | Activity (K-562R [6]) [%] | Activity (K-562R [7]) [%] | viability at 10 µM (K-562R [8]) [%] | Activity (K-562R [9]) | Activity (Lymphocyte)
Brc1cccc(OCCCCn2ccnc2)c1 | Active | – | – | 4.17 | 4.09 | Active | – | – | – | – | – | – | –
Cc1ccc(OCCCCn2ccnc2)c(C(=O)Nc2ccc(C)c(Nc3nccc(-c4cccnc4)n3)c2)c1 | – | 6.02 | – | 4.23 | 4.31 | – | – | – | – | – | – | – | –
Cc1ccc(NC(=O)c2ccc(CN3CCN(C)CC3)cc2)cc1Nc1nccc(-c2cccnc2)n1 [IMATINIB] | Active | < 4.00 | – | 6.00 | 4.01 | inactive | 3.6 | inactive | 6.25 | 0.79 | 89.4 | – | –
Cc1ccc(NC(=O)c2ccc(OCCCCn3ccnc3)cc2)cc1Nc1nccc(-c2cccnc2)n1 | – | 4.18 | – | 4.30 | 4.00 | – | – | – | – | – | – | – | –
COc1ccc(C(=O)Nc2ccc(C)c(Nc3nccc(-c4cccnc4)n3)c2)c(OCCCCn2ccnc2)c1 | – | 4.21 | – | 4.23 | 4.33 | – | – | – | – | – | – | – | –
Cc1ccc(NC(=O)c2cc(Br)cc(OCCCCn3ccnc3)c2)cc1Nc1nccc(-c2cccnc2)n1 | Active | 4.54 | Active | 5.19 | 4.72 | Active | 47.6 | – | 1.55 | 9.65 | 41.2 | inactive | Non-Toxic
Cc1ccc(NC(=O)c2cccc(OCCCCn3ccnc3)c2)cc1Nc1nccc(-c2cccnc2)n1 | – | 4.41 | – | 4.13 | 4.20 | – | – | – | – | – | – | – | –
Cc1ccc(NC(=O)c2ccc(Br)cc2OCCCCn2ccnc2)cc1Nc1nccc(-c2cccnc2)n1 | – | 6.02 | Active | 4.18 | 4.35 | – | – | – | – | – | – | – | –
Ic1ccc(OCCCCn2ccnc2)cc1 | Active | – | – | 4.16 | 4.07 | Active | – | – | – | – | – | – | –
Cc1ccc(NC(=O)c2ccc([N+](=O)[O-])c(OCCCCn3ccnc3)c2)cc1Nc1nccc(-c2cccnc2)n1 | – | 5.39 | Active | 4.60 | 4.32 | – | 14.2 | – | 2.15 | 1.25 | 82.4 | – | Non-Toxic
Cc1ccc(NC(=O)c2ccccc2OCCCCn2ccnc2)cc1Nc1nccc(-c2cccnc2)n1 | – | 4.55 | – | 4.32 | 4.08 | – | – | – | – | – | – | – | –
Cc1ccc(N)cc1Nc1nccc(-c2cccnc2)n1 | – | < 4.00 | – | – | – | – | – | – | – | – | – | – | –

Second part, led by results:

inhibition [1] | pIC50 (Heme oxygenase 1) | inhibition [10] | SMILES | pIC50 (K562) | pIC50 (K-562R [2]) | Activity (K-562R [3]) | Activity (K-562R [4]) [%] | inhibition [5] | Activity (K-562R [6]) [%] | Activity (K-562R [7]) [%] | viability at 10 µM (K-562R [8]) [%] | Activity (K-562R [9]) | Activity (Lymphocyte)
– | 4.82 | – | Cc1ccc(NC(=O)c2ccc(I)cc2OCCCCn2ccnc2)cc1Nc1nccc(-c2cccnc2)n1 | 4.24 | 4.29 | – | – | – | – | – | – | – | –
Active | 4.82 | Active | COc1ccc(C(=O)Nc2ccc(C)c(Nc3nccc(-c4cccnc4)n3)c2)cc1OCCCCn1ccnc1 | 5.00 | 4.73 | Active | 39.5 | – | 5.4 | 3.85 | 51.3 | inactive | Non-Toxic
– | 4.13 | Active | Cc1ccc(NC(=O)c2ccc(OCCCCn3ccnc3)c(I)c2)cc1Nc1nccc(-c2cccnc2)n1 | 4.49 | 4.28 | – | – | – | – | – | – | – | –
– | 4.41 | – | Cc1ccc(NC(=O)c2cc(I)ccc2OCCCCn2ccnc2)cc1Nc1nccc(-c2cccnc2)n1 | 4.18 | 4.09 | – | – | – | – | – | – | – | –
– | 4.25 | Active | COc1cc(C(=O)Nc2ccc(C)c(Nc3nccc(-c4cccnc4)n3)c2)ccc1OCCCCn1ccnc1 | 4.53 | 4.57 | – | 32.3 | – | 4.4 | 2.9 | 60.4 | – | Non-Toxic
– | 6.04 | Active | Cc1ccc(NC(=O)c2ccc(OCCCCn3ccnc3)c(Br)c2)cc1Nc1nccc(-c2cccnc2)n1 | 4.92 | 4.50 | – | 13.15 | – | 2.3 | 0.65 | 83.8 | – | Non-Toxic
